Only some compounds are listed: those with a hit (about 2.9% of all), similar ones and a draw of the others.
Kir21 inh: blocks the mouse Kir2.1 inward-rectifier potassium channel; HEK293-Kir2.1, FluxOR thallium flux fluorescence; stronger effect = lower value; B-score at 10 µM; 310,000 compounds, 0.85% hits; AID 1672;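 active means fluorescence ratio B-score at or below minus 3 SD of library scores, with starting-brightness B-score within 2 SD, cut at about -4.2 in these data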;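 further: channel flux triggered by added potassium and thallium sulfate stimulus; B-score of peak minus minimum fluorescence over baseline after thallium stimulus; more negative B-score means stronger Kir2.1 block with less thallium influx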
TRPC6 activator: activators of mouse TRPC6 channel | Q61143 | HEK293-TRPC6 membrane potential dye fluorescence; stronger effect = higher value | 310,000 compounds, 0.13% hits | AID 2550 | B-score at 10 µM;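 active means B-score of the integrated fluorescence ratio above library mean plus 3 SD, and starting fluorescence ratio within library mean plus 5 SD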;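 further: higher score means more depolarization so channel activation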
TRPC4 potent: allosterically enhances the mouse TRPC4 cation channel; HEK293 TRPC4beta/mu-opioid, DAMGO EC20, Fluo-4 Ca2+ flux; stronger effect = higher value; B-score at 10 µM; 310,000 compounds, 0.42% hits;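 active means B-score of calcium response area above 5 SD of library B-scores, with initial fluorescence ratio within 5 SD of library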
TRPC4 agonist: opens the mouse TRPC4 cation channel; 310,000 compounds, 0.49% hits; AID 2237; HEK293 TRPC4beta/mu-opioid, Fluo4 calcium fluorescence; stronger effect = higher value; B-score at 10 µM; Q9QUQ5;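 active means B-score above 5 SD of library B-scores, and initial fluorescence ratio not above library mean plus 5 SD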;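 further: positive B-score marks a calcium rise read as TRPC4 activation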
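Material: TRPC4beta and mu-opioid receptor HEK293 stable cells | Incubation: 45 min room-temperature Fluo4 loading, 110 s read | Detection: Kinetic Fluo4 calcium fluorescence | Measure: Integrated baseline-normalised fluorescence ratio, converted to per-well B score | Benchmarks: Low control buffer alone, high control maximal DAMGO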
TRPC6 inh: inhibitors of mouse TRPC6 channel. HEK293-TRPC6, membrane potential dye, ACh-evoked depolarization; stronger effect = lower value. B-score at 10 µM. 310,000 compounds, 1.1% hits;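 active means B-score under library mean minus 3 SD, initial fluorescence not abnormally high, positive integrated signal ratio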;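 further: B-score derived from integrated fluorescence ratio over the kinetic read; more negative B-score means stronger inhibition of depolarization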
TRPC4 inh: inhibitors of mouse TRPC4 channel; Q9QUQ5; HEK293 TRPC4beta/mu-opioid, DAMGO-evoked Fluo4 calcium flux; stronger effect = lower value; B-score at 10 µM; 300,000 compounds, 0.39% hits;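 active means B-score over 3 SD under the library average, no early fluorescence shift, positive overall ratio signal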
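Assay system – HEK293 line stably carrying TRPC4beta and mu-opioid receptor · Doses – single dose · Detection – Fluo4 calcium-dye fluorescence, kinetic read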
Numbers stand for hits; i = inactive; ! = a repeat was not active.

SMILES | Kir21 inh | TRPC6 activator | TRPC4 potent | TRPC4 agonist | TRPC6 inh | TRPC4 inh
CSCCC(NC(=O)c1ccccc1Cl)C(=O)N1CCN(C(c2ccccc2)c2ccccc2)CC1 (centres undefined) | -4.7 | i | i | i | i | i
N#Cc1ccc(C(=O)Nc2nnc(-c3cccs3)o2)cc1 | i | i | i | i | i | i
Cc1ccc(S(=O)(=O)N(CCC#N)C2CCCCC2)c2nsnc12 | i | i | i | i | i | i
CC(C)CCn1c(=O)c2ccccc2n2c(CCC(=O)NC3CCN(Cc4ccccc4)CC3)nnc12 | i | i | i | i | i | i
CCCc1cc(C(=O)NNC(=S)NCC)c2ccccc2n1 | i | i | i | i | i | i
Cc1cc2oc(=O)cc(CN(C)Cc3ccccc3F)c2cc1Cl | -4.3 | i | i | i | i | i
Cc1ccc(Cl)cc1N1CCN(C(=O)C2(S(=O)(=O)c3ccc(Cl)cc3)CC2)CC1 | i | i | i | i | i | i
CCOc1ccc(OCCOCCN2CCc3ccccc3C2)cc1 | -4.21 | i | i | i | i | i
CCOc1cc(CN2CCCC(C(=O)c3cccc(C(F)(F)F)c3)C2)ccc1O (centres undefined) | i | i | i | i | i | -7
O=C1CC(N2CCN(C/C=C/c3ccccc3)CC2)C(=O)N1Cc1cccs1 (centres undefined) | i | i | i | i | i | i
O=C(NC(=S)NNC(=O)c1ccco1)c1ccc(Br)cc1 | i | i | i | 121 | i | -8
Cc1nnc2sc(-c3csc4c3CCCC4)nn12 | i | i | i | i | i | -6
CCOc1cccc2sc(N(CCCN(C)C)C(=O)c3ccc(S(=O)(=O)N(CC)Cc4ccccc4)cc3)nc12 | i | i | i | i | i | i
C=CCNc1nc(Nc2ccc([N+](=O)[O-])cc2)nc(N2CCCC2)n1 | i | i | i | i | i | i
Cc1csc2c(N3CCN(C(=O)Nc4ccccc4)CC3)ncnc12 | i | i | i | 185 | i | i
CCCOc1ccc(C(=O)NNC(=S)NC(=O)c2ccco2)cc1 | i | i | i | 217 | i | i
CC(NCc1cccc(OCc2ccccc2)c1)C(O)c1ccccc1 (centres undefined) | -10.5 | i | i | i | i | i
COc1ccc(F)cc1C(=O)C1CCCN(Cc2ccc3c(c2)OCCO3)C1 (centres undefined) | i | i | i | i | i | -7
CCn1cnc2scc(-c3ccccc3)c2c1=O | i | i | i | i | i | i
CN(C)C(CNC(=O)NC1CCCCC1)c1cccnc1 (centres undefined) | i | i | i | 105 | i | i
Cc1nnc2sc(-c3ccncc3)nn12 | i | i | i | i | i | i
CN(CCN1CCOCC1)C(=O)CC1C(=O)NCCN1Cc1ccccc1C(F)(F)F (centres undefined) | i | i | i | i | i | i
CNC(=O)c1[nH]cnc1C(=O)Nc1cccc(OC)c1 | -4.5 | i | i | i | i | i
O=C(NC1CCCN(Cc2ccc(Cl)cc2)C1)c1c(F)cccc1F (centres undefined) | i | i | i | i | i | i
CNCCOc1ccc(Cl)c(Cl)c1 | i | i | 40 | 75 | i | i
SMILES | Kir21 inh | TRPC6 activator | TRPC4 potent | TRPC4 agonist | TRPC6 inh | TRPC4 inh
CC(C)(C)N=C1NN=C(c2cc3ccccc3o2)CS1 | i | i | 11 | i | i | i
COC(=O)c1ccc(CN2CCC(n3nccc3NC(=O)C3CC3)CC2)cc1 | i | i | i | i | i | i
O=C(NCCNC1CCC(c2ccccc2)CC1)c1cccs1 (centres undefined) | i | i | i | 158 | i | i
CC(C)COCC(CN(Cc1ccccc1)c1ccccc1)N1CCCC1 (centres undefined) | -6.3 | i | i | i | i | i
O=C(O)c1ccccc1NCc1ccncc1 | i | i | i | i | i | i
COc1ccc(-c2c[n+]3c(n2-c2ccccc2)CCCCC3)cc1 | i | i | i | i | i | i
Cc1cc(C)nc(NC(=O)c2cnc3sccn3c2=O)n1 | i | i | i | i | i | i
C=CCSc1nsc(NC(=O)Nc2ccc(F)cc2)n1 | i | i | 11 | i | i | i
CC(C)N(C(=O)C1CC(=O)OC12CCCCC2)C(C)C (centres undefined) | i | i | i | i | i | i
Cc1ccc(C)c(-c2ccc(=O)n(Cc3ccc(F)cc3Cl)n2)c1 | i | i | 13 | i | i | i
c1coc(CN=C2NC(=NCc3ccco3)c3ccccc32)c1 | -6.2 | i | i | i | i | -7
Clc1ccccc1OCCCCN1CCNCC1 | i | i | 12 | i | i | i
Cc1cc(C)n(CC(O)COc2ccccc2[N+](=O)[O-])n1 (centres undefined) | i | i | i | i | i | i
CCc1ccc(CN2CCCC(C(=O)Nc3ccccc3-c3ccc(OC)cc3)C2)o1 (centres undefined) | -5.9 | i | i | i | i | i
O=C(NCc1ccccn1)c1nn(-c2ccccc2)c(=O)c2ccccc12 | i | i | i | i | i | i
CCOc1ccc(OCC)c(NC(=O)CSc2nc3ccccc3c(=O)n2C)c1 | i | i | i | i | i | i
O=C(COC(=O)c1cccc([N+](=O)[O-])c1)c1ccc2c(c1)OCO2 | i | i | i | i | i | -7
Cn1c(=O)c(Cc2ccccc2)c(O)c2ccccc21 | i | i | i | i | i | i
CCN(CC)CCNC(=O)c1cc2c(=O)n(C)c3ccccc3c2n1C | i | i | i | i | i | i
COc1ccc(N(C(=O)C2CCCCC2)S(=O)(=O)c2cccc3cccnc23)cc1 | i | i | i | i | i | i
Cc1ccc(-c2nnc(SCc3nc4ccccc4[nH]3)n2Cc2ccco2)cc1 | i | i | i | i | i | i
O=C(CSc1nn(-c2ccccc2)c(=S)s1)Nn1cnnc1 | i | i | i | i | i | i
CN(C)CCCN1c2ccccc2CCc2ccc(Cl)cc21 | -6.2 | i | i | i | i | i
COc1cc(S(=O)(=O)N2CCC(N3CCCCC3)CC2)ccc1-n1cnnn1 | i | i | 17 | i | i | i
CC1=C(C(=O)OCc2ccccc2)C(c2ccccn2)c2c(n(C)c(=O)n(C)c2=O)N1 (centres undefined) | i | i | i | i | i | i
O=C(O)c1cn(-c2ccc(F)cc2)c2cc(Cl)c(F)cc2c1=O | i | i | i | i | i | i
CN1C(=O)/C(=C/c2ccccc2Cl)Sc2ccc(C(=O)NCc3cccnc3)cc21 | i | i | i | i | i | i
CC(C)(C)OC(=O)NCCc1nnc(SCc2cccc(Cl)c2)o1 | -11.7 | i | i | i | i | i
Cc1oncc1C(=O)NC(C)C | i | i | i | i | i | i
CCOc1ccc(NC(=O)c2cc([N+](=O)[O-])ccc2N2CCOCC2)cc1 | i | i | i | i | i | i

Screening data as filed in PubChem BioAssay.
